Consider four compounds from article PMC2833353 (Cancer research, 2009).

Where a SMILES comes first, the peptide text is derived from it. Bridges are numbered along the chain shown (N, C = ends). The star is where a group is joined. DOTA = O=C(O)CN1CCN(CC(=O)O)CCN(CC(=O)*)CCN(CC(=O)O)CC1

The target in series [1] is integrin αvβ3 (Homo sapiens) (UniProt P06756). Particulars: cited from earlier work.
For a further series, the system named is U87MG cells. Particulars: read-out: IC50, competition binding of 125I-echistatin on U87MG cells; cited from earlier work.
Series [2] in a line: In vivo biodistribution study in U87MG tumor-bearing mice. Particulars: female, athymic nude (nu/nu), mouse, iv, total radioactivity; for tissue uptake at 24 h: kidneys; for tissue to tissue ratio at 4 h: tumor / blood. In a few lines: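 Female athymic nu/nu mice with subcutaneous shoulder U87MG xenografts (2 × 10^7 cells; tumors ~8–10 mm) were anesthetized and given ~100 μCi of 64Cu-DOTA-labeled knottin peptide by tail vein, then sacrificed at 0.5, 1, 4 or 24 h. Tumor, blood, kidneys and other organs were weighed and gamma-counted against a tracer aliquot, giving %ID/g and tumor-to-organ ratios. Mean ± SD, ≥3 mice.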

Chain of Echistatin (P17347 131-179): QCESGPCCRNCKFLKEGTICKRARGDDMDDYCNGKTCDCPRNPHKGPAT
Chain of integrin αvβ3 (Homo sapiens) (P06756 31-1048, chain 1 of 2): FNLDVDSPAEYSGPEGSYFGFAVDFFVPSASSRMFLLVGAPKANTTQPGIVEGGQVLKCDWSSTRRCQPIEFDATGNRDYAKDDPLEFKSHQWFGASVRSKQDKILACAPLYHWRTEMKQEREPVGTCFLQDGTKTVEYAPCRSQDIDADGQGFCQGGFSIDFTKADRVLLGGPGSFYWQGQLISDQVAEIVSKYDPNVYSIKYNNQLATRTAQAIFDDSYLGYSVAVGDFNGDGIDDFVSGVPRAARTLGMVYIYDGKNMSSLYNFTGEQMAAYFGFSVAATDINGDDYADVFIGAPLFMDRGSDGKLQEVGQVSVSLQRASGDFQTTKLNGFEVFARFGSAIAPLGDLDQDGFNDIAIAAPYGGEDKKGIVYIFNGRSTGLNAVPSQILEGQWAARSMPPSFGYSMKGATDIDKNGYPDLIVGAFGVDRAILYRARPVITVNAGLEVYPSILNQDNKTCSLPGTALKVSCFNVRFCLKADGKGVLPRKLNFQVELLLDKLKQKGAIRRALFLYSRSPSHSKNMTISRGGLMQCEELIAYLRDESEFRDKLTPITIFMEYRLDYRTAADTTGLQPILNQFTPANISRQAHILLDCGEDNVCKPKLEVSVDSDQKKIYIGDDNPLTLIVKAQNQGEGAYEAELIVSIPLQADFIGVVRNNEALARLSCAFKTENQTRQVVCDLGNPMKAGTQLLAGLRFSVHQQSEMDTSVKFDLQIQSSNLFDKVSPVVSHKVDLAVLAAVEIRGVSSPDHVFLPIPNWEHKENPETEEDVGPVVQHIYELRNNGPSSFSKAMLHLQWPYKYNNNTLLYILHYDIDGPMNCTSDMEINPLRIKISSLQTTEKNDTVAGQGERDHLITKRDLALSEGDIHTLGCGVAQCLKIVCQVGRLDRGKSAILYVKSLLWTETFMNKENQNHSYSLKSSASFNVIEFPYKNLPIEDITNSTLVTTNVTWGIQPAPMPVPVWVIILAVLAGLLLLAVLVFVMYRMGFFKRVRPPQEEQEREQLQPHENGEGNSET
Chain of integrin αvβ3 (Homo sapiens) (P05106 27-788, chain 2 of 2, further chain): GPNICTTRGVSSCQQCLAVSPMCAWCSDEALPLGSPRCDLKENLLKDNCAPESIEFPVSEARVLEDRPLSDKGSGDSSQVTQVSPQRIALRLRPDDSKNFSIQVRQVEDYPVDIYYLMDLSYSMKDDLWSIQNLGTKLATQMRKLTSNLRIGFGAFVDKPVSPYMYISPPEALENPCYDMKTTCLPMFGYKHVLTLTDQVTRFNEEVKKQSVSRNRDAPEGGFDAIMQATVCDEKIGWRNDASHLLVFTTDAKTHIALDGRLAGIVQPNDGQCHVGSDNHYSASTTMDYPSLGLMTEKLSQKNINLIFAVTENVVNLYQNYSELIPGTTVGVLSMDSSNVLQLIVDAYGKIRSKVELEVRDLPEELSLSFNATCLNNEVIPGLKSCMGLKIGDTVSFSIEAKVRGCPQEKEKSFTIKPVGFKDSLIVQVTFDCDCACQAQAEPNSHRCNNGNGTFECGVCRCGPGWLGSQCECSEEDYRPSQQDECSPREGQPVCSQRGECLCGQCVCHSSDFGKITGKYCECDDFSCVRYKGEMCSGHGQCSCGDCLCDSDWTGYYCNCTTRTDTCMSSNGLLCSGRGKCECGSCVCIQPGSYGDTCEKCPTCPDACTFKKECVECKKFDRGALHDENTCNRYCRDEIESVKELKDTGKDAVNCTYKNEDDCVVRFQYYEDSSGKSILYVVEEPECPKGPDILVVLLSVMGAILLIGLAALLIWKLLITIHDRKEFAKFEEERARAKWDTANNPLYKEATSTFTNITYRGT

As usually defined, the Kd is the concentration at which binding is half-saturated. Echistatin (from UniProt P17347): the Kd in series [1] is 0.36 nM.
One may read the IC50 as the point on the concentration scale where inhibition reaches its midpoint. On to `N=C(N)NCCC[C@@H]1NC(=O)[C@H](CCCCN)NC(=O)[C@@H](Cc2ccc(O)cc2)NC(=O)[C@H](CC(=O)O)NC(=O)CNC1=O` [c(RGDyK)], for which the IC50 in the series with U87MG cells is […].
As a reminder, the tissue uptake is the percentage of the injected dose found per gram of tissue. For the compound `CC(C)C[C@@H]1NC(=O)[C@@H]2CSSC[C@@H](C(=O)NCC(N)=O)NC(=O)[C@H](Cc3ccccc3)NC(=O)CNC(=O)[C@H](CC(N)=O)NC(=O)[C@@H]3CCCN3C(=O)CNC(=O)[C@@H]3CSSC[C@H](NC(=O)[C@H](CO)NC(=O)[C@H]([C@@H](C)O)NC(=O)[C@@H]4CCCN4C(=O)[C@H](C)NC(=O)[C@H](Cc4c[nH]c5ccccc45)NC(=O)[C@H](CC(=O)O)NC(=O)CNC(=O)[C@H](CCCNC(=N)N)NC(=O)CNC(=O)[C@H](CCC(N)=O)NC(=O)[C@@H]4CCCN4C(=O)[C@@H](NC(=O)CNC(=O)CN4CCN(CC(=O)O)CCN(CC(=O)O)CCN(CC(=O)O)CC4)CSSC[C@H](NC(=O)CNC(=O)[C@H](C)NC1=O)C(=O)N[C@@H](C(C)C)C(=O)N3)C(=O)N[C@@H](CO)C(=O)N[C@@H](CCC(N)=O)C(=O)N[C@@H](CC(=O)O)C(=O)N[C@@H](CO)C(=O)N[C@@H](CC(=O)O)C(=O)N2` [^64Cu-DOTA-2.5D, metal not drawn] ({DOTA}-GCPQGRGDWAPTSCSQDSDCLAGCVCGPNGFCG-NH2; disulfide 2-24, 14-26, 20-32; C-terminus assumed), in series [2], the tissue uptake at 24 h was 1.25 ± 0.11 %ID/g and the tissue to tissue ratio at 4 h came out at 24.9 ± 2.62.
In the case of `CC(C)C[C@@H]1NC(=O)[C@@H]2CSSC[C@@H](C(=O)NCC(N)=O)NC(=O)[C@H](Cc3ccccc3)NC(=O)CNC(=O)[C@H](CC(N)=O)NC(=O)[C@@H]3CCCN3C(=O)CNC(=O)[C@@H]3CSSC[C@H](NC(=O)[C@H]([C@@H](C)O)NC(=O)[C@H](CC(C)C)NC(=O)[C@@H]4CCCN4C(=O)[C@@H]4CCCN4C(=O)[C@H](CC(N)=O)NC(=O)[C@H](CC(=O)O)NC(=O)CNC(=O)[C@H](CCCNC(=N)N)NC(=O)[C@@H]4CCCN4C(=O)[C@H](CCCNC(=N)N)NC(=O)[C@@H]4CCCN4C(=O)[C@@H](NC(=O)CNC(=O)CN4CCN(CC(=O)O)CCN(CC(=O)O)CCN(CC(=O)O)CC4)CSSC[C@H](NC(=O)CNC(=O)[C@H](C)NC1=O)C(=O)N[C@@H](C(C)C)C(=O)N3)C(=O)N[C@@H](CO)C(=O)N[C@@H](CCC(N)=O)C(=O)N[C@@H](CC(=O)O)C(=O)N[C@@H](CO)C(=O)N[C@@H](CC(=O)O)C(=O)N2` [^64Cu-DOTA-2.5F, metal not drawn] ({DOTA}-GCPRPRGDNPPLTCSQDSDCLAGCVCGPNGFCG-NH2; disulfide 2-24, 14-26, 20-32), in series [2], the tissue uptake at 24 h worked out at 1.09 ± 0.15 %ID/g and the tissue to tissue ratio at 4 h was 42.3 ± 8.65.
